From ChEMBL document CHEMBL1155897, “Structure-antitussive activity relationships of naltrindole derivatives. Identification of novel and potent antitussive agents” (J Med Chem, 2008) come the findings set out here.

Experiment [1] addresses Mu-type opioid receptor (Homo sapiens) (UniProt P35372). Nature of the experiment: Agonist activity at human mu opioid receptor expressed in CHO cells assessed as stimulation of [35S]GTPgammaS binding at 1 uM relative to DAMGO. The experiment is classed as functional, cell-based. In short, it runs like this: (§1)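 Compound was preincubated 20 min at 30 °C, then 60 min with SPA beads. 0.3 nM [35S]GTPγS was added for 30 min.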
(In general: GTPγS resists hydrolysis and so accumulates on activated G proteins.)

Experiment [2] concerns the target T1, Mu-type opioid receptor (Cavia porcellus, UniProt P97266). Nature of the experiment: Displacement of [3H]DAMGO from mu opioid receptor in Hartley guinea pig brain membrane. The class given is cell membranes. The method, boiled down: (§2)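 Brains from 4-week male Hartley guinea pigs were split into forebrain (µ, δ) and cerebellum (κ). Membranes were homogenised in 50 mM Tris-HCl pH 7.4 and held 1 h at 4 °C to remove endogenous ligands.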
In general terms: In a radioligand displacement assay an active substance lowers the binding of a labelled ligand.

Experiment [3] is filed under the species Cavia porcellus. Description: Selectivity for delta opioid receptor over mu opioid receptor in Hartley guinea pig brain membrane. The experiment is classed as cell membranes.
The target of experiment [4] is T2, Kappa-type opioid receptor (Cavia porcellus, UniProt P41144). Nature of the experiment: Displacement of […] from kappa opioid receptor in Hartley guinea pig brain membrane. The experiment is classed as cell membranes.
The target in experiment [5] is Delta-type opioid receptor (Homo sapiens) (UniProt P41143). Description: Agonist activity at human delta opioid receptor expressed in CHO cells assessed as stimulation of [35S]GTPgammaS binding at 1 uM relative to DPDPE. The class given is functional, cell-based. The method, boiled down:
as §1

In experiment [6] the target is T3, Delta-type opioid receptor (Mus musculus, UniProt P32300). Nature of the experiment: Antagonist activity at delta opioid receptor in electrically-induced ddY mouse vas deferens assessed as effect on DPDPE-induced inhibition of electrically-stimulated contraction at 30 uM. The class given is functional, tissue-based. The conditions noted are these: read-out: pA2 (converted). In short, it runs like this:
(§3)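 Vas deferens from male ddy mice was mounted in a Magnus tube at 37 °C in Krebs-Henseleit gassed with 95% O2/5% CO2 and electrically stimulated. Antagonist was added 20 min before cumulative agonist: DPDPE (δ), U-50,488H (κ) or morphine (µ). Dose ratio is the agonist IC50 with versus without antagonist, as mean of N=4. pA2 = −log([B]/(dose ratio − 1)).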

Experiment [7] is described as follows: Displacement of [3H]NTI from delta opioid receptor in Hartley guinea pig brain membrane. The experiment is classed as cell membranes, Cavia porcellus. The method, boiled down:
as §2

For experiment [8], the target named is T4, Kappa-type opioid receptor (Mus musculus, UniProt P33534). Description: Antagonist activity at kappa opioid receptor in electrically-induced ddY mouse vas deferens assessed as effect on U50,488H-induced inhibition of electrically-stimulated contraction at 30 uM. The conditions noted are these: read-out: pA2 (converted). The class given is functional, tissue-based. The method, boiled down:
as §3

The target in experiment [9] is T5, Mu-type opioid receptor (Mus musculus, UniProt P42866). Description: Antagonist activity at mu opioid receptor in electrically-induced ddY mouse vas deferens assessed as effect on morphine-induced inhibition of electrically-stimulated contraction at 30 uM. As to conditions: read-out: pA2 (converted). The experiment is classed as functional, tissue-based. In short, it runs like this:
as §3

Experiment [10] addresses Kappa-type opioid receptor (Homo sapiens) (UniProt P41145). Description: Agonist activity at human kappa opioid receptor expressed in HEK293 cells assessed as stimulation of [35S]GTPgammaS binding at 1 uM relative to U69,593. The class given is functional, cell-based. The method, boiled down: as §1
Experiment [11] is filed under the species Cavia porcellus. Nature of the experiment: Selectivity for delta opioid receptor over kappa opioid receptor in Hartley guinea pig brain membrane. The experiment is classed as cell membranes.
Experiment [12] can be described thus: Binding affinity to guinea pig delta opioid receptor. Details: species or system Cavia porcellus. The method, boiled down: as §2
Experiment [13] relates to Rattus norvegicus. Nature of the experiment: Antitussive activity in po dosed Sprague-Dawley rat assessed as reduction in number of capsaicin-induced coughs. The class given is functional.
The target in experiment [14] is T1, Mu-type opioid receptor. Description: Binding affinity to guinea pig mu opioid receptor. The method, boiled down: as §2
The target in experiment [15] is T3, Delta-type opioid receptor. Description: Antagonist activity at delta opioid receptor in electrically-induced ddY mouse vas deferens assessed as effect on DPDPE-induced inhibition of electrically-stimulated contraction at 10 uM. The conditions noted are these: read-out: pA2 (converted). The experiment is classed as functional, tissue-based. The method, boiled down:
as §3

Experiment [16] deals with T4, Kappa-type opioid receptor. Description: Antagonist activity at kappa opioid receptor in electrically-induced ddY mouse vas deferens assessed as effect on U50,488H-induced inhibition of electrically-stimulated contraction at 10 uM. The experiment is classed as functional, tissue-based. As to conditions: read-out: pA2 (converted). In short, it runs like this:
as §3

Experiment [17] has as its system Rattus norvegicus. Nature of the experiment: Antitussive activity in ip dosed Sprague-Dawley rat assessed as reduction in number of capsaicin-induced coughs. The class given is functional.
Experiment [18] has as its system Rattus norvegicus. Description: Effect on Sprague-Dawley rat capsaicin-induced cough nodel assessed as increase in number of coughs at 10 mg/kg, sc. Details: dose 10 mg/kg. The experiment is classed as functional, organism-based.
Experiment [19] addresses T4, Kappa-type opioid receptor. Description: Antagonist activity at kappa opioid receptor in electrically-induced ddY mouse vas deferens assessed as effect on U50,488H-induced inhibition of electrically-stimulated contraction at 100 uM. As to conditions: read-out: pA2 (converted). The class given is functional, tissue-based. In short, it runs like this:
as §3

In experiment [20] the target is T2, Kappa-type opioid receptor. Nature of the experiment: Binding affinity to guinea pig kappa opioid receptor. The method, boiled down:
as §2

In experiment [21] the target is T5, Mu-type opioid receptor. Description: Antagonist activity at mu opioid receptor in electrically-induced ddY mouse vas deferens assessed as effect on […]-induced inhibition of electrically-stimulated contraction at 10 uM. The experiment is classed as functional, tissue-based. The conditions noted are these: read-out: pA2 (converted).
The target in experiment [22] is T3, Delta-type opioid receptor. Description: Antagonist activity at delta opioid receptor in electrically-induced ddY mouse vas deferens assessed as effect on DPDPE-induced inhibition of electrically-stimulated contraction at 100 uM. The experiment is classed as functional, tissue-based. The conditions noted are these: read-out: pA2 (converted). The method, boiled down:
as §3

Calls of active or inactive are those of the source. The rule behind the calls is not given here.

Chain of Delta-type opioid receptor (Homo sapiens) (P41143 whole entry): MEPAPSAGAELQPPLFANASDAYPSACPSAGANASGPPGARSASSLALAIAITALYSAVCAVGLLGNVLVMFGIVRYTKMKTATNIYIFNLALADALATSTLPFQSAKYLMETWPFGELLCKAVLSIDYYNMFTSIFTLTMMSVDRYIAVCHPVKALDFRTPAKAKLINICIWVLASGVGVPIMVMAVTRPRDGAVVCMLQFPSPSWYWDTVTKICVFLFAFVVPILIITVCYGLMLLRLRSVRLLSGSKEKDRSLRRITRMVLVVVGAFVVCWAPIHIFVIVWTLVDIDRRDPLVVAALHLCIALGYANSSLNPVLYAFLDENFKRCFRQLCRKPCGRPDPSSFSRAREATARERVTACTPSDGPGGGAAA
T5 sequence (P42866 whole entry): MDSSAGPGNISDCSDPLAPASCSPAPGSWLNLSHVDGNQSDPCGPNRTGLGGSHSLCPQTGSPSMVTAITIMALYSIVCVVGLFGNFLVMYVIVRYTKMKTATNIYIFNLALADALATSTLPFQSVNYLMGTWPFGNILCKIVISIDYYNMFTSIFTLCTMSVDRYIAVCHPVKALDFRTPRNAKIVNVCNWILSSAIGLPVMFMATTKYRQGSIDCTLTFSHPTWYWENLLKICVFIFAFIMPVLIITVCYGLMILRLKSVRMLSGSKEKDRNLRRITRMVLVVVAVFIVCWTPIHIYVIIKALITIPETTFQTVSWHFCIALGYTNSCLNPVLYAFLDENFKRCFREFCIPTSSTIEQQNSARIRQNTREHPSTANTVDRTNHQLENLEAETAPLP
T1 sequence (P97266 whole entry): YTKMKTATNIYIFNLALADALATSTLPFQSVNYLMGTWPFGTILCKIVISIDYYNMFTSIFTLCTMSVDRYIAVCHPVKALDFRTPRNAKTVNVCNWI
T2 sequence (P41144 whole entry): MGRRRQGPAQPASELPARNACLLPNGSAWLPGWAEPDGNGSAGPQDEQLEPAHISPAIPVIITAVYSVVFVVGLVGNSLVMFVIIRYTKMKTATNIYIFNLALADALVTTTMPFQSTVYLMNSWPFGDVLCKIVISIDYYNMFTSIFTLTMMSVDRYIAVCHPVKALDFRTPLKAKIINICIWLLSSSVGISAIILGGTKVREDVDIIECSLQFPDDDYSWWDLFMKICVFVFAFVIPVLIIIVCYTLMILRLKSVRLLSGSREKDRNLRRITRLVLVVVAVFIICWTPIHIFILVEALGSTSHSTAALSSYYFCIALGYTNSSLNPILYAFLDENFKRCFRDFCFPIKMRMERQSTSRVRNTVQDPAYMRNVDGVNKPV
Chain of Mu-type opioid receptor (Homo sapiens) (P35372 whole entry): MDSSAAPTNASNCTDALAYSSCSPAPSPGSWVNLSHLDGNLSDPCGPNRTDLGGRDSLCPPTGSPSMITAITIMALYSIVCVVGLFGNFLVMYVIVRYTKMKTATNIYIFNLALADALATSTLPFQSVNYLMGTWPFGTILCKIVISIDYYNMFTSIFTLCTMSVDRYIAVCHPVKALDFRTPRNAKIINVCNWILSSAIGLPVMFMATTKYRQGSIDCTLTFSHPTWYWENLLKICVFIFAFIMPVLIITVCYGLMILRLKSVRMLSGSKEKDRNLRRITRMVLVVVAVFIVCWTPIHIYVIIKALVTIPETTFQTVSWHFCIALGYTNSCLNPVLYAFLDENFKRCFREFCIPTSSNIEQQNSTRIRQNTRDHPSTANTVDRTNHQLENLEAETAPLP
Chain of Kappa-type opioid receptor (Homo sapiens) (P41145 whole entry): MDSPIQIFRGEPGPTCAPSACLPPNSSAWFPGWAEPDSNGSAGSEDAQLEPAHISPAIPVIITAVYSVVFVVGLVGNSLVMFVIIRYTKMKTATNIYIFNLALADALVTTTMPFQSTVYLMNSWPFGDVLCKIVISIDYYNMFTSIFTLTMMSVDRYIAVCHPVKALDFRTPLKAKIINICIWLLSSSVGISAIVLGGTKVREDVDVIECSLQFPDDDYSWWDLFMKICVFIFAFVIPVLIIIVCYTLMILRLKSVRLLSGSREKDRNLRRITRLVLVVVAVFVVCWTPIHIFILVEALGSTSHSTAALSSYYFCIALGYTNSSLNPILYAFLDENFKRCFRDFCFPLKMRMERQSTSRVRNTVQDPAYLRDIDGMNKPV
T4 sequence (P33534 whole entry): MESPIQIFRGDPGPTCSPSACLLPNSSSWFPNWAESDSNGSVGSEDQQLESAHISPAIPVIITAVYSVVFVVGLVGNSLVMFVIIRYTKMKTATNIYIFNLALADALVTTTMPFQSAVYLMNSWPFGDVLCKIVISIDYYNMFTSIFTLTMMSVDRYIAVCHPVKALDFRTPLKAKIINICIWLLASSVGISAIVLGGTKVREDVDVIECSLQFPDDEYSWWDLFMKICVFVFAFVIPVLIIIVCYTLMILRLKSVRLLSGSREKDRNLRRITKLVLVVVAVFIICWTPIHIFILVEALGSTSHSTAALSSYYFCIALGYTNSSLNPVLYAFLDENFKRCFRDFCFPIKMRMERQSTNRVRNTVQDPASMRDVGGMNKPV
T3 sequence (P32300 whole entry): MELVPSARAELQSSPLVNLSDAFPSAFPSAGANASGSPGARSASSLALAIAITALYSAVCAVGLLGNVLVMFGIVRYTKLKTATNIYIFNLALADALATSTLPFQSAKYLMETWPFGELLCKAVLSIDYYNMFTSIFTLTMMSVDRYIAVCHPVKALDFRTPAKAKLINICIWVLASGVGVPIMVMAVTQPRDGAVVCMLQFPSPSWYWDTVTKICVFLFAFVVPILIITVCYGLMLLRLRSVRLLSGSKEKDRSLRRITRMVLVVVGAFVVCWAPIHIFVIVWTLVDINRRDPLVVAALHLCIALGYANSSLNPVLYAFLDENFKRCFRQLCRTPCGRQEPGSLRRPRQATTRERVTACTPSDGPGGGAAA

On to `Oc1ccc2c3c1O[C@H]1c4c(c5cccc6c5n4CCC6)C[C@@]4(O)[C@@H](C2)N(CC2CC2)CC[C@]314`, for which the Activity in [1] is 1%; in experiment [5] it was -2%; in [10], 26%. Moreover, the Ki came to 60.6 nM on Mu-type opioid receptor [2], 15.1 nM in experiment [4] and 0.673 nM in [7]. Moreover, the values for the Selectivity ratio in the experiment filed under Cavia porcellus [3] and in the experiment filed under Cavia porcellus [11] were 90 and 22, respectively. Besides, the Kb was 0.794 nM in experiment [6], 27.5 nM in experiment [8] and 12.6 nM on Mu-type opioid receptor [9].

Turning to `Oc1ccc2c3c1O[C@H]1c4[nH]c5ccccc5c4C[C@@]4(O)[C@@H](C2)N(CC2CC2)CC[C@]314` [NALTRINDOLE], the Ki was found to be 0.217 nM in experiment [12]; 12.7 nM on Mu-type opioid receptor [2]; 7.44 nM in [4]; 0.135 nM in experiment [7]; 27 nM at Mu-type opioid receptor [14]. In addition, the Activity in experiment [1] was 5%; in experiment [5], -3%; in experiment [10], 12%. Besides, the Selectivity ratio in the experiment filed under Cavia porcellus [3] was found to be 94; in the experiment filed under Cavia porcellus [11] it was 55. Also, the ED50 with Rattus norvegicus [13] is 1.83 mg/kg.

Take `COc1ccc2c3c1O[C@H]1c4c(c5cccc6c5n4CCCC6)C[C@@]4(O)[C@@H](C2)N(CC2CC2)CC[C@]314`: the Activity in experiment [1] is -1%; in experiment [5], 45%; in experiment [10] it was 11%. Also, the results for the Ki (on Mu-type opioid receptor [2]; in experiment [4]; in [7]) were above 3670 nM, 3340 nM and 274 nM, respectively. In addition, the Selectivity ratio was above 13 in the experiment filed under Cavia porcellus [3] and 12 in the experiment filed under Cavia porcellus [11]. Besides, the Kb in [15] is 295 nM; in experiment [16], 17 nM.

`Cn1c2c(c3ccccc31)C[C@@]1(O)[C@H]3Cc4ccc(O)c5c4[C@@]1(CCN3CC1CC1)[C@H]2O5`: the ED50 in the experiment with Rattus norvegicus [17] amounted to 0.204 mg/kg.

For `CN1CC[C@]2(c3cccc(O)c3)Cc3nc4ccccc4cc3C[C@H]2C1` (relative stereo), the outcome in the experiment on Rattus norvegicus [18] was Active.

Consider `COc1ccc2c3c1O[C@H]1c4c(c5cccc(C)c5n4C)C[C@@]4(O)[C@@H](C2)N(CC2CC2)CC[C@]314`, for which the ED50 with Rattus norvegicus [17] stood at 0.00635 mg/kg.

Take `Oc1ccc2c3c1O[C@H]1c4c(c5cccc6c5n4CC6)C[C@@]4(O)[C@@H](C2)N(CC2CC2)CC[C@]314`: the Activity in experiment [1] amounted to 0%; in experiment [5], 26%; in experiment [10] it was 3%. Moreover, the Ki was found to be 23.2 nM on Mu-type opioid receptor [2], 7.99 nM in [4] and 0.295 nM in [7]. Moreover, the Selectivity ratio in the experiment listed under Cavia porcellus [3] was 79; in the experiment listed under Cavia porcellus [11], 27. Also, the Kb is 7.94 nM in experiment [8] and 15.8 nM on Mu-type opioid receptor [9].

Turning to `COc1ccc2c3c1O[C@H]1c4c(c5cccc6c5n4CCC6)C[C@@]4(O)[C@@H](C2)N(CC2CC2)CC[C@]314.CS(=O)(=O)O`, the Activity in experiment [1] is -1%; in [5], 47%; in experiment [10], 8%. Besides, the inhibitory constant (Ki) on Mu-type opioid receptor [2] was above 3670 nM; in [4], 3290 nM; in [7] it was 79 nM. For the same molecule, the Selectivity ratio in the experiment listed under Cavia porcellus [3] was above 46; in the experiment listed under Cavia porcellus [11], 42. Also, in the experiment with Rattus norvegicus [13], the ED50 is 0.0064 mg/kg. The Kb in experiment [19] was 67.6 nM.

Turning to `COc1ccc2c3c1O[C@H]1c4[nH]c5ccccc5c4C[C@@]4(O)[C@@H](C2)N(CC2CC2)CC[C@]314`, the Ki in experiment [12] was 6.57 nM; at Mu-type opioid receptor [14] it was 2510 nM; in experiment [20], 3910 nM.

Regarding `Oc1ccc2c3c1O[C@H]1c4c(c5cccc6c5n4CCCC6)C[C@@]4(O)[C@@H](C2)N(CC2CC2)CC[C@]314`, the values for the Activity in experiment [1], in experiment [5] and in experiment [10] were -1%, 20% and 32%, respectively. Further, the Kb on Mu-type opioid receptor [21] was 18.2 nM; in experiment [16] it was 51.3 nM. Further, the Ki at Mu-type opioid receptor [2] was 113 nM; in experiment [4] it was 40 nM; in experiment [7], 2.26 nM. The Selectivity ratio amounted to 50 in the experiment listed under Cavia porcellus [3] and 18 in the experiment filed under Cavia porcellus [11]. For the same molecule, the ED50 in the experiment on Rattus norvegicus [17] worked out at 0.0123 mg/kg.

Take `CCn1c2c(c3cccc(C)c31)C[C@@]1(O)[C@H]3Cc4ccc(OC)c5c4[C@@]1(CCN3CC1CC1)[C@H]2O5`: the results for the Activity in experiment [1], in experiment [5] and in experiment [10] were 1%, 47% and 21%, respectively. Moreover, the values for the Ki (on Mu-type opioid receptor [2]; in experiment [4]; in [7]) were above 3670 nM, 4650 nM and 218 nM, respectively. The Selectivity ratio in the experiment listed under Cavia porcellus [3] is above 17; in the experiment filed under Cavia porcellus [11], 21. In the experiment on Rattus norvegicus [17], the ED50 was determined as 0.00179 mg/kg.

For the molecule `Oc1ccc2c3c1O[C@H]1c4[nH]c5c6c(ccc5c4C[C@@]4(O)[C@@H](C2)N(CC2CC2)CC[C@]314)CCCC6`, the figures for the Kb in experiment [22] and in experiment [19] were 23.4 nM and 1660 nM, respectively. The Activity was -1% in [1], 19% in [5] and 33% in experiment [10]. In addition, the Ki came to 200 nM on Mu-type opioid receptor [2], 52 nM in experiment [4] and 6.32 nM in experiment [7]. Further, the Selectivity ratio is 32 in the experiment listed under Cavia porcellus [3] and 8.2 in the experiment filed under Cavia porcellus [11].

Turning to `CCCn1c2c(c3ccccc31)C[C@@]1(O)[C@H]3Cc4ccc(OC)c5c4[C@@]1(CCN3CC1CC1)[C@H]2O5`, the ED50 in the experiment with Rattus norvegicus [17] was 0.0148 mg/kg.

The Ki is a measure of affinity in units of concentration, obtained from inhibition or displacement. Lower therefore signals tighter binding. For orientation: ED50 means the dose that gives a 50% effect, or the effect in half of the subjects.
